An excerpt weighted towards active compounds, which were near 4.3% of everything screened.
FLuc act counter: affects firefly luciferase, flagging false hits in luciferase stimulation screens | P08659 | ATPlite luciferase biochemical, luminescence, 10 min; 0 = ATP-free wells, 1 = DMSO control | activation factor at 10 µM | 200,000 tested, under 10 active | AID 1027;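 active = luciferase activation factor, scaled between plate controls, of at least 2 with compound at 10 µM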
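Assay system: Luciferase/luciferin reagent mix; Medium: PBS as buffer for the ATP substrate; Dosing: test compounds dosed from 2 mM stocks in 100% DMSO; Times: 10 min, room temperature; Signal: luminescence from luciferase reaction; Read-out: luciferase activation; Controls: No-ATP low control, compound-free enzyme-plus-ATP high control.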
NF-kB neuron act: compounds increasing NF-kB expression in human neuronal cells; fold change at 12.5 µM; hit rate 1.6% among 190,000; NF-kB reporter expression; stronger effect = higher value; in the data active = fold change above about 3.3
STAT1 act: increases IFN-gamma driven STAT1 reporter signal; activation (% of control), % at 5.5 µM; NIH 3T3 STAT1-luciferase reporter, luminescence; 100% = IFN-gamma alone, no compound; AID 932; hit rate 2.6% among 200,000;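 active = activation above the screen-wide mean activation plus 3 SD, cut at about 130% in these data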
FLuc inh counter: inhibits firefly luciferase, flagging false hits in luciferase inhibition screens | P08659 | ATPLite firefly luciferase biochemical luminescence, 10 min | inhibition, % at 10 µM | hit rate 1.5% among 200,000;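 active = inhibition above about 50% when tested at 10 µM, limit read from the data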
APP 5'UTR act: activates APP 5'UTR luciferase reporter; activation, % at 2 µM; AID 1276; SH-SY5Y APP 5'UTR luciferase reporter, luminescence; zero percent = DMSO vehicle wells; hit rate 1% among 190,000;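 active = activation above a set limit, based on mean plus 3 SD of controls, cut at about 140% in these data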
STAT1 act conf: STAT1 activation, confirmation assay; NIH 3T3 STAT1-luciferase reporter, IFN-gamma potentiation, luminescence; 100% = IFN-gamma EC80 alone, no compound; activation (% of control), % at 5.7 µM; shares compounds with STAT1 act; hit rate 97% among 1,200;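 active = activation above a set limit carried over from the earlier primary STAT1 screen, cut at about 140% in these data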
NFkB act STAT1ct: NF-kappaB activation in STAT1 activator counter-screen | shares compounds with STAT1 act | HEK293T NF-kB luciferase reporter, TNF-alpha stimulated, luminescence; 100% = TNF-alpha with vehicle only | activation (% of control), % at 5.7 µM | hit rate 43% among 1,200 | AID 1306;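 active = activation above the mean of solvent-only control wells plus 3 SD, set per campaign, cut at about 130% in these data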;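 also: TNF-alpha given at a submaximal dose yielding about 80% of full reporter signal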
STAT3 act 2: human STAT3 activation in STAT1 activator counter-screen. U3A cells STAT3-luciferase reporter, IL-6, luminescence; cells lack STAT1; 100 = IL-6 alone, no compound effect. shares compounds with STAT1 act. hit rate 46% among 1,200. activation (% of control), % at 5.7 µM;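 active = activation above the solvent-only control well mean plus 3 SD, set per plate batch, cut at about 110% in these data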;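 also: higher means more STAT3 reporter activation so hits are non-selective activators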
Large screens that a line does not name were inactive (follow-up assays come after a bar, where shown).

O=C(Nc1ccc2c(c1)Cc1ccccc1-2)c1cccnc1	STAT1 act 151 | STAT1 act conf 143 | NFkB act STAT1ct inactive | STAT3 act 2 inactive
Cc1nnc(NC(=O)CSc2ccc(-c3ccco3)nn2)s1	none
COc1ccc(C)cc1S(=O)(=O)N(C)CC(=O)N1CCN(c2ccccc2)CC1	none
COc1ccc(OC)c(C(=O)Cn2c3[n+](c4ccc(C(F)(F)F)cc42)CCCCC3)c1	none
CCCCOC(=O)Nc1ccc2c(C)cc(=O)oc2c1	NF-kB neuron act 5.8, STAT1 act 166, APP 5'UTR act 138 | STAT1 act conf 197 | NFkB act STAT1ct 144 | STAT3 act 2 inactive
Cc1ccc2nc(-c3ccc(NC(=O)CN(c4ccccc4C)S(C)(=O)=O)cc3)sc2c1	NF-kB neuron act 3.9, STAT1 act 153, APP 5'UTR act 195 | STAT1 act conf 218 | NFkB act STAT1ct inactive | STAT3 act 2 inactive
COC(=O)c1sc2nc3c(cc2c1N)CCCC3	NF-kB neuron act 8.2, STAT1 act 165, FLuc inh counter 60, APP 5'UTR act 164 | STAT1 act conf 227 | NFkB act STAT1ct 148 | STAT3 act 2 inactive
Cc1cccc(NC(=O)c2sc(C)nc2C)c1	none
Cc1ccc(/C=C/C(=O)N2CCc3ccccc32)o1	NF-kB neuron act 8.2, STAT1 act 180, FLuc inh counter 75, APP 5'UTR act 168 | STAT1 act conf 224 | NFkB act STAT1ct 138 | STAT3 act 2 inactive
Cc1nnc(Sc2nc3ccccc3o2)c2ccccc12	none
CN(CCc1ccccn1)C(=O)CCC1CCCN(C(=O)c2c3c(nn2C)CCCC3)C1 (stereo not drawn)	none
CC(C)(C)NS(=O)(=O)c1ccc(CCC(=O)N2CCCC2)cc1	none
CN(C)C=Nc1ccc2nn(-c3ccccc3)nc2c1	NF-kB neuron act 5.6, STAT1 act 165 | STAT1 act conf 186 | NFkB act STAT1ct 134 | STAT3 act 2 inactive
O=C(Nc1ccc2c(c1)Cc1ccccc1-2)c1ccco1	NF-kB neuron act 4, STAT1 act 174, APP 5'UTR act 179 | STAT1 act conf 211 | NFkB act STAT1ct 139 | STAT3 act 2 inactive
COc1ncccc1-c1nnn(-c2ccc(C)cc2)n1	NF-kB neuron act 3.7, STAT1 act 152, FLuc inh counter 66 | STAT1 act conf 205 | NFkB act STAT1ct 141 | STAT3 act 2 117
COc1ccc(NC(=O)N/C=C/c2ccccc2)cc1	STAT1 act 156 | STAT1 act conf 168 | NFkB act STAT1ct 142 | STAT3 act 2 inactive
CCCCn1c(SCC(=O)NC2CCS(=O)(=O)C2)nc2cc(S(N)(=O)=O)ccc21 (stereo not drawn)	none
Cc1cccc(NC(=S)N(CCN2CCOCC2)Cc2cc3cc4c(cc3[nH]c2=O)OCCO4)c1	none
O=C(NCc1ccccc1)c1c[nH]c2cc3c(cc2c1=O)OCCO3	NF-kB neuron act 3.5, STAT1 act 178 | STAT1 act conf 190 | NFkB act STAT1ct 140 | STAT3 act 2 126
